Here are results for 1 compound from ChEMBL document CHEMBL4414601 (J Med Chem, 2019).

This assay addresses T1, Calcium-dependent protein kinase 4 (Plasmodium falciparum (isolate 3D7), UniProt Q8IBS5).
T1 sequence (Q8IBS5 whole entry): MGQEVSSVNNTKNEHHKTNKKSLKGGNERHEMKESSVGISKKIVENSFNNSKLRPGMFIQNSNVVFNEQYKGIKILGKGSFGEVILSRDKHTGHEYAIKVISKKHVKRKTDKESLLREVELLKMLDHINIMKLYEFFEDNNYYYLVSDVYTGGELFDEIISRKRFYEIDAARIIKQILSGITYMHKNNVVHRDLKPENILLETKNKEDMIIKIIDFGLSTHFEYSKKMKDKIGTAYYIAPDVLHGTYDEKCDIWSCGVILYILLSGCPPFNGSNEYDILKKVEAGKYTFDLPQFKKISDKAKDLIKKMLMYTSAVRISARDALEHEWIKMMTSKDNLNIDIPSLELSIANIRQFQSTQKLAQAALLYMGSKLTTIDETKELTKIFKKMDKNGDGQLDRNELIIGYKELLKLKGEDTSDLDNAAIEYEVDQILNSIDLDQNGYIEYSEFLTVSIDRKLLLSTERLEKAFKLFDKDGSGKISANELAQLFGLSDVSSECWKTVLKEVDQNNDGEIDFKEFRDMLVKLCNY
Nature of the assay: Binding affinity to CDPK4 in Plasmodium falciparum 3D7 blood stage extract incubated for 1 hr by kinobeads based pull down assay. The settings on record: read-out: Kd(app). The method, boiled down:
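Chemoproteomic competition used kinobeads or Sepharose beads derivatized with ligand at 1 mM. Free compound was tested at six concentrations between 0.08 and 20 μM, in two independent experiments. Proteins were SP3-digested, TMT 10-plex labelled and measured by LC-MS/MS. IC50s came from competition curves, and apparent Kd was corrected for protein depletion by the beads.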

In the case of `Cc1cc(Nc2nccc(-c3sc(C4CCNCC4)nc3-c3ccc(F)cc3)n2)ccn1`, the Kd was 50 nM.
